Screening results deposited in PubChem by several laboratories.
Only some compounds are listed: those with a hit (about 11% of all), similar ones and a draw of the others.
mHtt clearance = compounds clearing mutant huntingtin protein | HeLa Exon1htt(103Q)mCFP, aggregate imaging; zero = plate's median compound well | inhibition, % at 1.5 µM | 47,000 tested, 0.42% active;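 active = inhibition of aggregate fluorescence above about 70%, also judged a hit by eye on the cell image, limit read from the data, passing the limit was not always enough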;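 note: cells exposed to compound for three days before fixation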
D1 mod = D1 dopamine receptor (human) allosteric modulation. HEK293 D1, CRE-luciferase, dopamine EC30 potentiation; actives deviate in either direction. P21728. B-score at 10 µM. 58,000 tested, 5.9% active;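 active = luminescence count or its row- and column-corrected plate score outside the 99.7% band of the plate's sample wells, on either side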
RORA act = RORA (human) activation | P35398 | CHO-K1 Gal4-RORA LBD luciferase reporter, luminescence; percent increase over mock-subtracted basal signal | activation, % at 10 µM | 65,000 tested, 1.5% active | AID 560;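 active = activation above the mean of all tested compounds plus 3 SD, cut at about 49% in these data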;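 note: 0% = DMSO-treated RORA cells and 100% = added signal equal to DMSO minus mock-transfected cells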
SF-1 act = activates the human nuclear receptor SF-1; CHO-K1 Gal4-SF-1 LBD luciferase reporter; % increase over DMSO SF-1-specific signal; 65,000 tested, 1.9% active; activation, % at 10 µM;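 active = activation above the mean activation of all tested compounds plus 3 SD, cut at about 50% in these data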
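Material: Transient Gal4-SF-1 LBD reporter, CHO-K1 | Input: 4,000 cells/well | Dosing: One dose, 10 µM compound, 1% DMSO | Incubation: 20 h compound treatment, 37 °C | Detection: SteadyLite luciferase luminescence | Evaluation: Percent activation relative to DMSO median and mock-transfected background | Benchmarks: DMSO-treated SF-1-transfected cells as negative, DMSO-treated mock-transfected cells lacking SF-1 as background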
M1 antag = blocks the rat M1 muscarinic receptor response to acetylcholine; CHO-M1 cells, Fluo-4 calcium, ACh EC80 antagonist mode; stronger effect = lower value; P08482; 64,000 tested, 3.4% active; B-score at 10 µM;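 active = calcium fluorescence response, raw or row-and-column corrected B-score, differing from the plate sample mean either way at a set confidence level, mostly lower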
Target sequence (P08482 whole entry, looked up): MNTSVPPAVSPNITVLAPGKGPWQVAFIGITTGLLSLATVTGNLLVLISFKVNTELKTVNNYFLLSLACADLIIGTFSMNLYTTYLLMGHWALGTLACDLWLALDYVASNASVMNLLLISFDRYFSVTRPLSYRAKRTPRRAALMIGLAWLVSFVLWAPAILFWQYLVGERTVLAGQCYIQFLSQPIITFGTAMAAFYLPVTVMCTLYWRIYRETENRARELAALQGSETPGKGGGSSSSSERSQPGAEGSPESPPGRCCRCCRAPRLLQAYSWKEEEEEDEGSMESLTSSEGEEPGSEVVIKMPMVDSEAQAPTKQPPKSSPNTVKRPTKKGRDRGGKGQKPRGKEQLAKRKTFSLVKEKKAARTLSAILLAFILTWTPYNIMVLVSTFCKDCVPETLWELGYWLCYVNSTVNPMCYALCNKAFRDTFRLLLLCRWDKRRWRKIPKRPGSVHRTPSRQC
M1 ag = activates the M1 muscarinic receptor; AID 626; CHO-M1 cells, Fluo-4 calcium fluorescence, agonist mode; stronger effect = higher value; 64,000 tested, 3% active; B-score at 10 µM;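 active = fluorescence rise, raw or as B-score row- and column-corrected plate score, outside the 99.7% band of its plate's samples, either direction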
M1 antag conf = confirmation of rat M1 muscarinic receptor antagonists. shares compounds with M1 antag. CHO-M1 cells, Fluo-4 calcium, ACh EC80 antagonism; stronger effect = lower value. calcium response (max-min fluorescence) at 10 µM. 1,700 tested, 43% active;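 active = calcium response below the same-plate mean of wells given acetylcholine alone at its 80%-effect dose, minus 3 SD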;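 note: raw fluorescence intensity difference in arbitrary instrument units and not normalized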
mGluR4 antag = selectivity test for M1 antagonists: human mGluR4 receptor. CHO-mGluR4 calcium flux, Fluo-4 fluorescence, glutamate EC80; stronger effect = lower value. 1,700 tested, 0.9% active. shares compounds with M1 antag. fluorescence response (max-min) at 10 µM;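 active = fluorescence response below the plate's average for near-maximal glutamate wells, less 3 SD of those wells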;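 note: raw unnormalized fluorescence span taken in the window right after glutamate addition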
The depositor's hits bear a star; nt = not tested or not shown.

SMILES	mHtt clearance	D1 mod	RORA act	SF-1 act	M1 antag	M1 ag	M1 antag conf	mGluR4 antag
CC1CCCN(C(=O)COC(=O)c2n[nH]c3ccccc23)C1 (configuration not stated)	-27.0	0.335	-1.9	37.0	-9.56*	0.163	670	241
Cc1ccc2c(CC(=O)OCn3nnc4ccccc4c3=O)coc2c1	-10.5	0.0812	5.3	5.5	-4.92*	-0.577	323*	232
Cc1ccc(NC(=O)CSc2nnc(-c3ccc(S(=O)(=O)N4CCCC4)cc3)o2)cc1C	nt	0.0496	-18.8	-9.5	-0.0308	0.456	nt	nt
COc1ccc(Oc2cn[nH]c2-c2ccc(O)cc2O)cc1	-21.6	nt	-9.5	2.1	0.529	-0.7	nt	nt
O=C1C(Cl)=C(N2CCCCCC2)C(=O)N1c1ccccc1	nt	-1.22	15.3	10.9	-3.06*	0.126	219*	148
Cc1cccc(Cn2c(N3CCCCC3C)nc3c2c(=O)[nH]c(=O)n3C)c1 (configuration not stated)	nt	nt	2.7	-6.3	-4.2*	0.385	90.3*	179
CCOC(=O)C1CCCN(C(=O)c2cn(C)c(=O)c3cc(OC)c(OC)cc23)C1 (configuration not stated)	nt	1.77	-6.3	4.5	0.787	-1.28	nt	nt
Cc1cc(C)n(C(C)n2nc(C)cc2C)n1	-102.3	0.308	10.8	12.2	0.0207	-0.0663	nt	nt
CC(C(=O)NC1CCCc2ccccc21)N1CCN(Cc2ccc3c(c2)OCO3)CC1 (configuration not stated)	nt	0.537	-4.3	8.2	0.2	0.0296	nt	nt
COC(=O)c1ccc(OCCN2C3=NCCN3c3ccccc32)cc1	-11.0	nt	18.1	0.2	-9.04*	-0.319	440*	241
NC(=O)NC(Cc1ccccc1)C(=O)NCC1(N2CCCCC2)CCCCC1 (configuration not stated)	24.1	-0.719	-6.3	6.9	-0.241	0.646	nt	nt
c1ccc2c(N3CCCCC3)nc(N3CCCC3)nc2c1	nt	-1.27	14.6	4.5	-2.63*	0.0045	493*	167
CCc1ccc(CN(C)CCc2ccccn2)cc1	nt	-0.58	-17.4	5.8	-7.31*	0.344	357*	208
COc1cc(C(=O)N2CCN(C(=O)C3CC3)CC2)cc(OC)c1OC	-55.6	1.83	-7.2	11.1	-3.09*	-0.943	543*	224
CCOC(=O)c1c(C)nc2ncccn12	nt	0.297	7.7	8.7	0.0116	-0.461	nt	nt
CSc1nc(SCC(N)=O)c2c3c(sc2n1)CN(C)CC3	-6.6	nt	12.3	-0.2	-5.12*	-0.85	361*	253
COc1ccccc1CN1CCN(C(CC(C)C)c2nnnn2Cc2cccs2)CC1 (configuration not stated)	nt	-1.04	4.0	-0.6	-2.03*	-0.143	558*	210
COc1ccc(CCNC(=O)CSC2=Nc3ccccc3C3=NC(C(C)C)C(=O)N23)cc1OC (configuration not stated)	-8.3	-0.0357	-10.7	-1.4	-3.47*	-1.36	565	228
CCSc1nnc(NC(=O)CSc2nnc(Cc3cccn3C)n2-c2ccc(C)cc2)s1	-11.0	0.701	-14.8	-0.4	0.383	-0.291	nt	nt
O=C(CCCCn1c(=O)c2ccccc2n(Cc2ccc(F)cc2)c1=O)NCc1ccco1	-15.6	nt	37.3	41.8	nt	nt	nt	nt
Cc1ccc2cc3c(nc2c1)N(Cc1ccco1)CC3	-38.1	0.403	1.1	-0.7	-1.31*	-0.665	319*	194
CC(=O)c1cc(C(=O)Nc2ccccc2C(=O)O)oc1C	nt	-1.26	-19.5	13.9	0.99	0.942	nt	nt
CCCCOC(=O)C(C)c1c(C)[nH]c(=S)[nH]c1=O (configuration not stated)	10.3	-0.983	-1.0	5.2	-0.106	0.0463	nt	nt
Cc1ccc(C(=O)NCCSC(C)(C)C)cc1	14.3	nt	nt	nt	nt	nt	nt	nt
O=C(O)c1cc2ccc3ccccc3c2oc1=O	5.0	nt	nt	nt	nt	nt	nt	nt
SMILES	mHtt clearance	D1 mod	RORA act	SF-1 act	M1 antag	M1 ag	M1 antag conf	mGluR4 antag
COC(=O)c1ccccc1NC(=O)C1CC(=O)N(C2CCCCC2)C1 (configuration not stated)	nt	0.759	-11.5	0.7	0.409	0.165	nt	nt
CCC(O)CNc1nc(SC)nc2sc3c(c12)CCN(C)C3 (configuration not stated)	nt	nt	18.8	-9.6	-4.34*	0.00923	154*	197
COc1ccc(Br)cc1C1NC(=O)c2c(sc3c2CCN(C)C3)N1 (configuration not stated)	nt	-0.055	-9.7	-7.3	1.52	1.46	nt	nt
CCOC(=O)COc1cc2c3c(c(=O)oc2cc1C)CCCC3	11.8	1.1	10.9	-8.7	-17.2*	1.53	119*	271
CC(C)(C)P(=O)(CO)c1ccccc1 (configuration not stated)	14.0	0.559	21.1	15.3	-2.5*	-0.38	508	195
COc1ccc(OC)c(S(=O)(=O)N2CCN(C34CC5CC(CC(C5)C3)C4)CC2)c1	-27.1	0.0218	14.6	0.2	-4.64*	-0.393	477*	230
COC(=O)C(C(=O)OC)N1C(=O)CCC1=O	-46.8	0.106	-0.7	7.6	1.31	0.695	nt	nt
O=C(N/C(=N\O)c1ccccc1)Nc1ccc(Cl)cc1	nt	-0.0388	-12.1	21.9	-3.46*	-0.36	487	210
CCc1nc(N)c(C#N)c(-c2ccco2)c1C	nt	nt	nt	nt	1.03	0.0273	nt	nt
CCCn1c(N2CCN(CC(=O)c3c[nH]c4ccccc34)CC2)nc2c1c(=O)[nH]c(=O)n2C	-28.6	-0.658	-18.3	1.8	-1.15	0.378	nt	nt
O=c1[nH]c2ccc(Cl)cc2c(=O)n1Cc1ccco1	-24.0	nt	-1.4	3.0	nt	nt	nt	nt
CC1CCCCN1CCNC(=O)C1CC(=O)N(c2ccc(F)c(Cl)c2)C1 (configuration not stated)	-3.5	-1.62	8.9	18.6	-1.64*	0.0809	440	168
COC(=O)c1ccc(COc2cccc(OC)c2)o1	19.1	2.39	10.7	-6.7	-2.38*	0.401	602	264
Cc1cccc(Nc2ccccc2C(=O)OCC(=O)N2CCOCC2)c1C	24.3	-0.224	-22.7	-4.4	-4.2*	1.04	531	205
Cc1ccc2[nH]c3c(N4CCCCCC4)ncnc3c2c1	nt	nt	-77.7	-73.7	-2.74*	6.27	387*	178*
CN1C(=O)C2ON(c3ccccc3)C(c3cccs3)C2C1=O (configuration not stated)	nt	-1.39	-15.3	24.3	-2.67*	-0.0205	575	224
CCOC(=O)CNC(=O)CSc1nc(NCc2ccccc2)nc(N(C)C)n1	nt	-0.855	-0.6	-7.9	-1.77*	0.481	683	254
